Screening results: PubChem, Johns Hopkins Ion Channel Center
This is a sample that favours compounds with a hit; in the whole collection about 3.5% have one here.
RGS4 inh – human RGS4 inhibition | P49798 | HEK293 M3R/RGS4 inducible, Fluo-4 calcium flux; stronger effect = higher value; triggered by carbachol at its EC20 | B-score at 10 µM | hit rate 0.45% among 310,000 | AID 463165;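 active = B-score, a plate-corrected calcium signal, over three deviations above library mean, with baseline fluorescence within five deviations of library mean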;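 also: RGS4 expression induced by doxycycline in cells with stable M3 receptor; B-score is computed from the integrated fluorescence ratio over baseline after carbachol; higher B-score means a larger calcium signal and so more RGS4 inhibition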
Target sequence (P49798 whole entry, looked up): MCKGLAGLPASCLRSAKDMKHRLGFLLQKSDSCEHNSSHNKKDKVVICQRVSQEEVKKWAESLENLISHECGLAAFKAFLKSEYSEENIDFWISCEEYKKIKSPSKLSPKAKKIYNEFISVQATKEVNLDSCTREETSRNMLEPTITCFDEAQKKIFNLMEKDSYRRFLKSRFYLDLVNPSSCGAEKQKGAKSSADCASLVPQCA
MrgX1 PAM – allosterically activates human MrgX1 receptor signaling. MrgX1-HEK293, Fluo-4 calcium flux, FDSS; stronger effect = higher value. Q96LB2. hit rate 0.63% among 310,000. B-score at 10 µM. AID 588675;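 active = plate-corrected calcium response at least 3 library SD above typical, normal starting fluorescence, not activating the receptor alone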;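 also: compound read alongside a low EC10 to EC30 dose of BAM8-22 agonist; peak minus trough fluorescence over baseline measured at the second addition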
Target sequence (Q96LB2 whole entry, looked up): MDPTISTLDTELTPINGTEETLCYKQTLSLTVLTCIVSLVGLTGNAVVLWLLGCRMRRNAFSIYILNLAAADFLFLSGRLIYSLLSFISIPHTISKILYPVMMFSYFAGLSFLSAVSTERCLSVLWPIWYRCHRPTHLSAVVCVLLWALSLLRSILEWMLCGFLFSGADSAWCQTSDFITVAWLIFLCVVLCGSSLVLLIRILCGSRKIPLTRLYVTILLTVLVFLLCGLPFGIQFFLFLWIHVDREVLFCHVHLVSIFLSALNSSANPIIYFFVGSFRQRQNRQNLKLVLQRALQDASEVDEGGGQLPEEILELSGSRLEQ
MrgX1 antag – antagonists of human MrgX1 receptor | Q96LB2 | MRGX1-HEK293 calcium flux, Fluo-4, BAM8-22 antagonism; stronger effect = lower value | B-score at 10 µM | hit rate 1.3% among 310,000 | AID 588676;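 active = calcium-response B-score plate-corrected more than 3 library SD below zero, starting fluorescence within 5 deviations, no agonist response on first addition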;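 also: peak minus trough fluorescence over baseline after final BAM8-22 challenge near maximal dose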
RGS4 pot – potentiators or activators of RGS4 | HEK293 M3R/inducible RGS4, carbachol calcium flux Fluo4; stronger effect = lower value | AID 463111 | B-score at 10 µM | hit rate 0.92% among 310,000;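 active = B-score of the integrated calcium signal more than 4 SD below the library mean, with starting fluorescence not abnormally high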;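 also: negative B-score means reduced calcium response which marks RGS4 activation or potentiation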
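Reagent: ECmax carbachol challenge; Test system: M3R-expressing HEK293 line, RGS4 induced by doxycycline; Schedule: overnight RGS4 induction, 30 min dye load 37 °C, 20 min compound RT; Detection: calcium dye Fluo4 fluorescence; Read-out: Agonist-evoked peak-minus-minimum fluorescence over baseline, integrated ratio, B score.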
MrgX1 agonist – activates human MrgX1 receptor signaling | hit rate 0.44% among 310,000 | MrgX1-HEK293 cells, Fluo-4 calcium fluorescence, agonist mode; stronger effect = higher value | AID 588627 | B-score at 10 µM | Q96LB2;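 active = calcium response B-score plate-corrected fluorescence ratio at least 3 library SD, with starting fluorescence B-score inside 5 SD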
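Assay system: MrgX1-expressing HEK293 cells / Amount: fifteen thousand cells per well / Doses: test compound in the initial addition of three / Timing: cells plated overnight, dye loaded 0.5 h 37 °C, 0.5 h room temperature / Technique: kinetic calcium dye fluorescence, Fluo-4 NW / Control set: positive and negative controls per plate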
MrgX1 antag conf – confirmation of human MrgX1 receptor antagonists; remaining BAM8-22 calcium response % of control (stronger effect = lower value), % at 10 µM; shares compounds with MrgX1 antag; hit rate 19% among 2,300; MrgX1-HEK293, BAM8-22 calcium flux, Fluo-4; stronger effect = lower value;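 active = remaining agonist calcium response no higher than 100% minus 3 SD of agonist-only control wells, with starting fluorescence near control levels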;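 also: agonist BAM8-22 given at a near maximal EC90 to ECmax level; peak minus minimum fluorescence divided by baseline after agonist addition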
HEK293 Ca flux – activity in parental HEK293 cells lacking MrgX1 | hit rate 2% among 4,000 | AID 624111 | shares compounds with MrgX1 antag | Fluo-4 calcium fluorescence, FDSS | fluorescence ratio F(max-min)/F0 at 10 µM;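 active = duplicate-averaged calcium fluorescence ratio at least three times the standard deviation of buffer wells, a nonspecific response in parental cells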
HEK293 Ca counter – MrgX1 allosteric activator counter-screen hit in parental HEK293 cells; shares compounds with MrgX1 antag; parental HEK293 calcium flux, Fluo-4 fluorescence ratio; stronger effect = higher value; hit rate 0.4% among 4,000; fluorescence ratio F(max-min)/F0 at 10 µM;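 active = calcium fluorescence ratio, averaged over duplicates, at least 3 SD of the buffer-well ratio, meaning a nonspecific response in receptor-free cells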;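 also: untransfected parental HEK293 lacking MrgX1 used as counterscreen for MrgX1 allosteric activators; fluorescence change taken during the second addition on a kinetic imager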
HEK293 Ca cntr2 – counter-screen for MrgX1 activators: effect in parental HEK293 cells. fluorescence ratio F(max-min)/F0 at 10 µM. Fluo-4 calcium fluorescence (FDSS); stronger effect = higher value. hit rate 8.7% among 4,000. shares compounds with MrgX1 antag;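 active = calcium fluorescence ratio at least three times the spread of buffer wells, meaning a non-specific response in parental cells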
* = called active by the depositor; i = inactive; . = no result shown.

SMILES | RGS4 inh | MrgX1 PAM | MrgX1 antag | RGS4 pot | MrgX1 agonist | MrgX1 antag conf | HEK293 Ca flux | HEK293 Ca counter | HEK293 Ca cntr2
CCCn1c(-c2nonc2N)nc2ccccc21 | i | i | -8.3* | i | i | i | i | i | i
Cc1cc(C)cc(NC(=O)Cn2nnc(C(=O)NCc3ccc(F)cc3)c2N)c1 | i | i | i | i | i | . | . | . | .
O=C(CSc1ccccn1)Nc1nc2ccccc2s1 | i | i | -7.6* | i | i | 85%* | i | i | i
OC(CN1CCN(c2ccccn2)CC1)Cn1c2ccc(Cl)cc2c2cc(Cl)ccc21 (centres undefined) | i | i | i | i | i | . | . | . | .
O=C(C1CCC(C(=O)N2CCc3ccccc32)CC1)N1CCc2ccccc21 (centres undefined) | i | i | i | i | i | . | . | . | .
COc1ccccc1C(=O)OCC(=O)Nc1ccc(OC(F)F)cc1 | i | i | i | i | i | . | . | . | .
CCn1c(C(C)NS(=O)(=O)c2ccc(Cl)cc2)n[nH]c1=S (centres undefined) | i | i | -6.5* | i | i | i | i | i | i
CC1Cc2ccccc2N1C(=O)c1ccc(N2CCCCC2)c([N+](=O)[O-])c1 (centres undefined) | i | i | -11* | i | i | i | i | i | i
CCOc1ccc(OCC)c(NC(=O)Nc2ccc3c(c2)N(C)C(=O)CS3)c1 | i | i | -6.3* | i | i | 80%* | i | i | i
Cc1ccccc1NC(=S)NCc1ccc2c(c1)cc(C)n2C | i | i | -5.3* | i | i | i | i | i | i
NC(=O)CCCn1c(C(=O)c2ccc(Cl)cc2)c2ccc(C(F)(F)F)cc2[n+]1[O-] | i | i | i | i | i | . | . | . | .
CCOC(=O)N1CCN(c2c(Nc3ccc4c(c3)OCCO4)c(=O)c2=O)CC1 | i | i | -6.8* | i | i | i | i | i | i
C=CCn1c(N)nc2ccccc21 | i | i | -4.6* | i | i | i | i | i | i
O=S(=O)(c1ccc(N2CCOCC2)cc1)N1CCOCC1 | i | i | -4.9* | i | i | i | i | i | i
CC(C)CC(=O)/C(=C/c1ccc(N(C)C)cc1)n1cncn1 | i | i | i | i | i | . | . | . | .
CS(=O)(=O)N(CC(=O)NCc1ccccc1)c1ccc(Cl)cc1 | i | i | i | i | i | . | . | . | .
COc1ccc(NC(=O)C2C3C=CC4(CN(Cc5cccnc5)C(=O)C24)O3)c(OC)c1 (centres undefined) | i | i | i | i | i | . | . | . | .
O=C(c1cccnc1)N1CCC(Oc2ccc(C(=O)N3CCCC(O)C3)cc2)CC1 (centres undefined) | i | i | i | i | i | . | . | . | .
CN(C)CC[C@@H](c1ccc(Br)cc1)c1ccccn1 | i | i | i | i | i | . | . | . | .
O=S1(=O)Nc2c(ccc3cccnc23)-c2ccccc21 | i | i | i | i | i | . | . | . | .
C=CCOc1ccc(Br)cc1/C=N/O | i | i | i | i | i | . | . | . | .
COc1ccc(S(=O)(=O)NC(Cc2cnc[nH]2)C(=O)O)cc1 (centres undefined) | i | i | i | i | i | . | . | . | .
Cc1ccc(S(=O)(=O)N(C)c2ccc(C(=O)N3CCN(Cc4ccc5c(c4)OCO5)CC3)cc2)cc1 | i | i | -5.2* | i | i | i | i | i | i
